Laboratory results published in BindingDB's records for doi:10.1021/jm020269o (The Pennsylvania State University, 2003).

Key:
[1] = target: T1, Bifunctional epoxide hydrolase 2 (Mus musculus, UniProt P34914); assay: Inhibitory activity against murine soluble epoxide hydrolase
T1 sequence (P34914 whole entry): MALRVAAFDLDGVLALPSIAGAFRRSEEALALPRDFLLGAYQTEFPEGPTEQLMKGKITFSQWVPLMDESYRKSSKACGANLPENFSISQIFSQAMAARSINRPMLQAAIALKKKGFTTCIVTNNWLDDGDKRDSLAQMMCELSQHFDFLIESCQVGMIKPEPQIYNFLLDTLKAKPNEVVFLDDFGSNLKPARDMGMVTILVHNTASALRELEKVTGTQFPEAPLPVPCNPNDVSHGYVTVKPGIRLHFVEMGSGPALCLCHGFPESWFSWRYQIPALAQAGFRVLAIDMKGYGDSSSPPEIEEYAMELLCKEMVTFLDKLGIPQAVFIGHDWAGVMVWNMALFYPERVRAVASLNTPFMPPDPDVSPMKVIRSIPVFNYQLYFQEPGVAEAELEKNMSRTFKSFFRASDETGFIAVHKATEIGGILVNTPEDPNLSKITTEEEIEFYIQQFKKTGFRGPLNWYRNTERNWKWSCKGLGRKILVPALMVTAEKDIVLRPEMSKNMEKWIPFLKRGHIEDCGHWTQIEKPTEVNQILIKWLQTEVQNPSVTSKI
Procedure, shortened: (§1)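 Recombinant sEH (human HsEH or mouse MsEH) was expressed in baculovirus, affinity-purified to at least 97% purity, and had no detectable esterase or glutathione transferase activity. Enzyme (HsEH 0.20 µM, MsEH 0.10 µM) was preincubated with inhibitor for 5 min at 30 °C in pH 7.4 sodium phosphate buffer. Racemic 4-nitrophenyl-trans-2,3-epoxy-3-phenylpropyl carbonate (40 µM) was then added. 4-Nitrophenolate was read at 405 nm over 1 min. Assays were run in triplicate, with inhibitor up to 500 µM. IC50 came from regression of at least five points.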

[2] = target: T2, Bifunctional epoxide hydrolase 2 (Homo sapiens, UniProt P34913); assay: Inhibitory activity against human soluble epoxide hydrolase; procedure, shortened: as §1
T2 sequence (P34913 whole entry): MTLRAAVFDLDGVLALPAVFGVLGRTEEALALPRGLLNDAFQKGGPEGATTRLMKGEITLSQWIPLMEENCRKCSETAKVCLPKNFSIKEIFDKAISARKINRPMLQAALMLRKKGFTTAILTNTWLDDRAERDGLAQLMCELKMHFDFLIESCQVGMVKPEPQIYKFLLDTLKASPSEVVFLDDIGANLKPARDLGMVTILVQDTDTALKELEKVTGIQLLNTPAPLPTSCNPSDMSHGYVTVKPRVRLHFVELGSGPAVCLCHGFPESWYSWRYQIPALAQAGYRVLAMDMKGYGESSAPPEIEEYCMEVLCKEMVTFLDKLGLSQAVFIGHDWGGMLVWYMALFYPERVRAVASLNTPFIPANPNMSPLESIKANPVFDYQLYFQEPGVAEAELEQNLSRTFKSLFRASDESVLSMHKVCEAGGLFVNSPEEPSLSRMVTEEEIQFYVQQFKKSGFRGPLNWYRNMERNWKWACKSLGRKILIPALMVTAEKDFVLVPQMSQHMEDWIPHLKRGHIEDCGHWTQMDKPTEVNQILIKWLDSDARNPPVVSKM

For CCCCCCCCCCCCNC(=O)NC1CCCC1 [1-Cyclopentyl-3-dodecyl-urea], the IC50 [1] was 0.1 µM and the IC50 [2] was 0.549 µM.

Work on CCCCCCCCCCCCNC(=O)NCC(C)(C)C(C)(C)C [1-Dodecyl-3-(2,2,3,3-tetramethyl-butyl)-urea] yielded an IC50 [1] of 0.129 µM and an IC50 [2] of 229 µM.

In the case of CCCCCCNC(=O)NC [1-Hexyl-3-methyl-urea], the IC50 [1] is reported as 224 µM.

CN(C(=O)NC1CCCCC1)c1ccccc1 [3-Cyclohexyl-1-methyl-1-phenyl-urea] showed an IC50 [1] of 195 µM and an IC50 [2] of 129 µM.

Molecule CC(C)(C)OC(=O)CNC(=O)NC1CCCCC1 [(3-Cyclohexyl-ureido)-acetic acid tert-butyl ester] has an IC50 [1] of 4.37 µM and an IC50 [2] of 19 µM.

O=C(Nc1ccc(Cl)c(Cl)c1)Nc1ccc(Cl)c(Cl)c1 [US8815951, 299] gave an IC50 [2] of 0.257 µM.
